Blank lines part the entries; values can stand above or below the compound they belong to.
Experiments:
[1] = Blood PTH analog concentrations; type: in vivo; conditions: female, CD-1, mouse, serum, sc, 10 nmol/kg
[2] = target: bovine serum albumin (bovine) (UniProt P02769); assay: BLI
pHL2-hPTH1R = target: T1, pHL2-hPTH1R (Homo sapiens, UniProt Q03431); assay: Receptor internalization in GPG-10 cells; type: cell-based; conditions: 1x10-8 to 1x10-5 M, fluorescence ratio 485/405, n = 3
T1 sequence (Q03431 106-593 limits assumed): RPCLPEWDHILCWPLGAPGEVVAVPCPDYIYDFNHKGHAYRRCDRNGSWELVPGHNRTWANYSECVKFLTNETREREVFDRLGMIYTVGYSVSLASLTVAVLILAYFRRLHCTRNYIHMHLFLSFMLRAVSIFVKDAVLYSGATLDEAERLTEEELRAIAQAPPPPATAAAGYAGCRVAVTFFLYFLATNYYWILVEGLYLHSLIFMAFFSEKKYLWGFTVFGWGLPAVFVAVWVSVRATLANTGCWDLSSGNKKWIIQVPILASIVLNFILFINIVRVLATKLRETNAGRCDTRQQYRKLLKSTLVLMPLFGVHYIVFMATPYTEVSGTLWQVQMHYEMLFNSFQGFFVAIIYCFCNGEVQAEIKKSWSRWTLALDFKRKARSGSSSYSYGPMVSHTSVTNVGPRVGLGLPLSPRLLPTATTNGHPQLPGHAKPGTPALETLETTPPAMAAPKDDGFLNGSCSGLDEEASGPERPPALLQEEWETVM
In short: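 Assay used HEK293 cells stably expressing glosensor plus hPTH1R with pHluorin2 inserted in the ECD E2 region. Confluent monolayers were rinsed with HBSS (0.1% BSA, 10 mM HEPES, pH 7.4), and baseline was recorded for 10 min: 535 nm emission with alternating 485/405 nm excitation at 1-min cycles. Ligand was then added and reading continued for 90 min. The AUC of the 485/405 ratio vs time was taken at each concentration.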

Sequence of bovine serum albumin (bovine) (P02769 25-607): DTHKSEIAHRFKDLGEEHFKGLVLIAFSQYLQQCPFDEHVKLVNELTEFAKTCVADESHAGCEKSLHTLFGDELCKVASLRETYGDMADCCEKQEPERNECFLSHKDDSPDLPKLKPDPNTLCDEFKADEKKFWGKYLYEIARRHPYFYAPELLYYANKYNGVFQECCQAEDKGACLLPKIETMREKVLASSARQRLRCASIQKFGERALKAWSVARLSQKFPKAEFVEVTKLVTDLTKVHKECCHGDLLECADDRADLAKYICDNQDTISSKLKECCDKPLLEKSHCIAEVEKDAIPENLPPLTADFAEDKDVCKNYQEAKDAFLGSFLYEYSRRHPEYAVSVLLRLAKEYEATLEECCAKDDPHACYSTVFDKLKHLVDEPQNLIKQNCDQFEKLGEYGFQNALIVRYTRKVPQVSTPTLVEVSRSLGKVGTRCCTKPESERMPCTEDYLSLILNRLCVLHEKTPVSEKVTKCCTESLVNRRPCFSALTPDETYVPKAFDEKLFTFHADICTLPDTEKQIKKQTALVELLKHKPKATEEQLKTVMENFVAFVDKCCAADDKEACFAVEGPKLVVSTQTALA

- half-life [1]: 18 min
Compound: CC[C@H](C)[C@H](NC(=O)[C@H](CCC(=O)O)NC(=O)[C@H](CO)NC(=O)[C@@H](NC(=O)[C@@H](N)CO)C(C)C)C(=O)N[C@@H](CCC(N)=O)C(=O)N[C@@H](CC(C)C)C(=O)N[C@@H](CCSC)C(=O)N[C@@H](Cc1cnc[nH]1)C(=O)N[C@@H](CC(N)=O)C(=O)N[C@@H](CC(C)C)C(=O)NCC(=O)N[C@@H](CCCCN)C(=O)N[C@@H](Cc1cnc[nH]1)C(=O)N[C@@H](CC(C)C)C(=O)N[C@@H](CC(N)=O)C(=O)N[C@@H](CO)C(=O)N[C@@H](CCSC)C(=O)N[C@@H](CCC(=O)O)C(=O)N[C@@H](CCCNC(=N)N)C(=O)N[C@H](C(=O)N[C@@H](CCC(=O)O)C(=O)N[C@@H](Cc1c[nH]c2ccccc12)C(=O)N[C@@H](CC(C)C)C(=O)N[C@@H](CCCNC(=N)N)C(=O)N[C@@H](CCCCN)C(=O)N[C@@H](CCCCN)C(=O)N[C@@H](CC(C)C)C(=O)N[C@@H](CCC(N)=O)C(=O)N[C@@H](CC(=O)O)C(=O)N[C@H](C(=O)N[C@@H](Cc1cnc[nH]1)C(=O)N[C@@H](CC(N)=O)C(=O)N[C@@H](Cc1ccccc1)C(N)=O)C(C)C)C(C)C [PTH(1-34)]

- fold lower estimated KD than the non-lipidated counterpart M-PTH(1-14) [2]: > 3 fold
Compound: Palm-M-PTH(1-14) (peptide)

- PHL2-PTH1R internalization into acidic compartments (pHL2-hPTH1R): did not induce internalization
Compound: L11,dW12,W23,Y36-PTHrP(7-36)

Source: publication PMC12078793 (Nature Communications, 2025)
